These results are taken from ChEMBL document CHEMBL4402597, “Truncated (N)-Methanocarba Nucleosides as Partial Agonists at Mouse and Human A3 Adenosine Receptors: Affinity Enhancement by N6-(2-Phenylethyl) Substitution” (J Med Chem, 2020).

pIC50, pKi: −log10 of the molar value. Active and inactive are the calls of the source. The calls are words filed in the database; no cut-off is given here.

In series [1] the test system is Mus musculus. Description: In vivo agonist activity at A3AR in C57BL/6J mouse assessed as reduction in core body temperature at 10 mg/kg, ip measured up to 2 hrs by telemetric method. Format: functional, organism-based. The procedure, abridged: (§1)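 Male C57BL/6J wild-type mice, plus A3AR-knockout (ADORA3−/−) mice at 10 mg/kg, given test agent or vehicle i.p. Core body temperature (Tb) was followed over time. N=4 to 12 per group. Groups were compared by two-tailed t-test, paired or unpaired as appropriate.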

Series [2] is described as follows: in vivo. The conditions noted are these: Wistar, rat, po, 3 mg/kg.
In another series the target is T1, Adenosine receptor A1 (Mus musculus, UniProt Q60612).
T1 sequence (Q60612 whole entry): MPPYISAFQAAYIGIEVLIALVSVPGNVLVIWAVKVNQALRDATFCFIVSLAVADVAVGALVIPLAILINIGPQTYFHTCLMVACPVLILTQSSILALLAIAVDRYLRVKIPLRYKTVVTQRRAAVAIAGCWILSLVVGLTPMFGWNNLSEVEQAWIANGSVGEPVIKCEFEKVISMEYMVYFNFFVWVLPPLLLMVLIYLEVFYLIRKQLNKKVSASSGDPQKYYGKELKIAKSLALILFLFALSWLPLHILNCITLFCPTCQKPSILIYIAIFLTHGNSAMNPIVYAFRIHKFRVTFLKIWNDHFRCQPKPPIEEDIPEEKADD
The series can be described thus: Displacement of [3H]R-PIA from recombinant mouse A1AR expressed in HEK293 cell membranes measured after 60 mins by liquid scintillation counting method. In general terms: Loss of bound radioactivity is the signal in a displacement assay; it reports binding, not function.

For series [3], the target named is Sigma non-opioid intracellular receptor 1 (Homo sapiens, UniProt Q99720). The series can be described thus: Displacement of [3H]-Pentazocine from sigma 1 receptor (unknown origin) measured after 90 mins by microbeta counting analysis.
Chain of Sigma non-opioid intracellular receptor 1 (Q99720 whole entry): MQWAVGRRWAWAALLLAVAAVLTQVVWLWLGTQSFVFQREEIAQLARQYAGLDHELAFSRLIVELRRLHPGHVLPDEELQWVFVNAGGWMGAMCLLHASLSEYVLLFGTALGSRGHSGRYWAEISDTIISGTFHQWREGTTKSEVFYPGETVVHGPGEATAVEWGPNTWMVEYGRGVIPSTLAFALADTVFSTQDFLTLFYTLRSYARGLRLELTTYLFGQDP
A further series deals with T2, Cytochrome P450 1A2 (Homo sapiens, UniProt P05177).
T2 sequence (P05177 whole entry): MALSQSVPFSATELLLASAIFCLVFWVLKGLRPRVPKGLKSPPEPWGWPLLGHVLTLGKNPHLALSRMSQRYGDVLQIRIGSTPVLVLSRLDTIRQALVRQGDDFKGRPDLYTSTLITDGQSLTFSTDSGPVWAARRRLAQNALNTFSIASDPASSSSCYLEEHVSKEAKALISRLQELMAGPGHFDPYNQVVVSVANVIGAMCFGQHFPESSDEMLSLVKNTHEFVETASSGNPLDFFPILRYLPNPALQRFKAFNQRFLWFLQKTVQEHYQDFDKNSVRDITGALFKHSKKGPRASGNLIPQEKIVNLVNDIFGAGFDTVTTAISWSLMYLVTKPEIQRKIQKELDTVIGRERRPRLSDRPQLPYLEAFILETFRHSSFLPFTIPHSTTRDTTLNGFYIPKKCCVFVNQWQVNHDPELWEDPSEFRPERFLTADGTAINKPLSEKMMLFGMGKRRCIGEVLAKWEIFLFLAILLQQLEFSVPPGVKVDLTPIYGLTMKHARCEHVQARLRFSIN
The series can be described thus: Inhibition of CYP1A2 (unknown origin).

The next series concerns the target Translocator protein (Homo sapiens, UniProt P30536). The series can be described thus: Inhibition of TSPO (unknown origin).
Series [4] deals with Mus musculus. The series can be described thus: In vivo agonist activity at A3AR in C57BL/6J mouse assessed as reduction in core body temperature at 3 mg/kg, ip measured up to 2 hrs by telemetric method. The class given is functional, organism-based. The procedure, abridged: as §1
The target in a further series is Adenosine receptor A2a (Homo sapiens, UniProt P29274). Description: Displacement of [3H]CGS21680 from recombinant human A2AAR expressed in HEK293 cell membranes at 10 uM measured after 60 mins by liquid scintillation counting method relative to control.
Chain of Adenosine receptor A2a (P29274 whole entry): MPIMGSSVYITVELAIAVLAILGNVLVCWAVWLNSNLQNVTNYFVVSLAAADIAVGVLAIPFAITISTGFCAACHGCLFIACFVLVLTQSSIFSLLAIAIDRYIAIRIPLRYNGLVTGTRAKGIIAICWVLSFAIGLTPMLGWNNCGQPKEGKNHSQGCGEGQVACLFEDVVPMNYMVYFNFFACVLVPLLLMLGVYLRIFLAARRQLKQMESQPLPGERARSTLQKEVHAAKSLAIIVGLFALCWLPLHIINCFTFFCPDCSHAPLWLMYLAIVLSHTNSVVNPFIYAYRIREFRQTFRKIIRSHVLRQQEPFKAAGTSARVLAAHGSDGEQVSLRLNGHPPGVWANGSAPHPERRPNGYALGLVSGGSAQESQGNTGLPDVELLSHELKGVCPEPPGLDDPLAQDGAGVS
For series [5], the system named is Mus musculus. Description: Induction of hypothermia in A3AR knock out C57BL/6J mouse at 10 mg/kg, ip measured up to 2 hrs by telemetric method. Format: functional, organism-based. The procedure, abridged: as §1
In another series the target is Cytochrome P450 2D6 (Homo sapiens, UniProt P10635). Description: Inhibition of CYP2D6 (unknown origin) using dextromethorphan as substrate.
Chain of Cytochrome P450 2D6 (P10635 whole entry): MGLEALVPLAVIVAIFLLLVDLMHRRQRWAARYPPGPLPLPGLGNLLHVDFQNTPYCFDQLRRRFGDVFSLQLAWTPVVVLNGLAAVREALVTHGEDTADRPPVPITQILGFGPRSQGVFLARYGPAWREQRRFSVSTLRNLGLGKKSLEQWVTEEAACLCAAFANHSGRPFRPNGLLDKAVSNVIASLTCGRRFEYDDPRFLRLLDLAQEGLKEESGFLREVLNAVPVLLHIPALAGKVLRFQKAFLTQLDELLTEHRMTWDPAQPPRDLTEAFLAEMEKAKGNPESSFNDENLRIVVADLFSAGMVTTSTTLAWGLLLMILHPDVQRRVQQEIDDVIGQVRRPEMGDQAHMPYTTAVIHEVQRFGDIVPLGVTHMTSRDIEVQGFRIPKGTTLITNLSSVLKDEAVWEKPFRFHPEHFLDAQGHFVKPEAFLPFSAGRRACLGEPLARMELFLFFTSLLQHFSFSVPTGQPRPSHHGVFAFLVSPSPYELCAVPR
Series [6] has as its target T3, Adenosine receptor A1 (Homo sapiens) (UniProt P30542).
T3 sequence (whole entry): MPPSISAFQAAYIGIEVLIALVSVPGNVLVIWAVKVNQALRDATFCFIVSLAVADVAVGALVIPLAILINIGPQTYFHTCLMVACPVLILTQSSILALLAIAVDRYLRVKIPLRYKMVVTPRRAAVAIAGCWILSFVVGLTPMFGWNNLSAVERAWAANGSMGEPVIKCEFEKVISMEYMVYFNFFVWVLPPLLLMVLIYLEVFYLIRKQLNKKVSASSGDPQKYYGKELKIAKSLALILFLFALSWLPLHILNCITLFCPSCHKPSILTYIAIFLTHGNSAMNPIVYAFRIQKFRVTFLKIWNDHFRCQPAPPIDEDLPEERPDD
Description: Displacement of [3H]R-PIA from recombinant human A1AR expressed in HEK293 cell membranes at 10 uM measured after 60 mins by liquid scintillation counting method relative to control.

The next series concerns the target Cytochrome P450 2C19 (Homo sapiens, UniProt P33261). The series can be described thus: Inhibition of CYP2C19 (unknown origin).
Series [7] has as its system Mus musculus. The series can be described thus: In vivo antagonist activity at A3AR in C57BL/6J mouse assessed as inhibition of MRS5698-induced hypothermia at 3 to 10 mg/kg, ip pretreated for 15 mins followed by MRS5698 addition and measured up to 2 hrs by telemetric method. Format: functional, organism-based.
For series [8], the target named is Sigma intracellular receptor 2 (Homo sapiens, UniProt Q5BJF2). The series can be described thus: Displacement of [3H]-DTG from sigma 2 receptor (unknown origin) measured after 90 mins by microbeta counting analysis.
Chain of Sigma intracellular receptor 2 (Q5BJF2 whole entry): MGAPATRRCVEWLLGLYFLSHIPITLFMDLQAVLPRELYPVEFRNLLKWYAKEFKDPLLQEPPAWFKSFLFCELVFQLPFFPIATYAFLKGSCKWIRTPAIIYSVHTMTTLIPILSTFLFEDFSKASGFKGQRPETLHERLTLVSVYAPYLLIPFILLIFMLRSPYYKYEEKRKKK
Series [9] is described as follows: Half life in Wistar rat at 10 mg/kg, po. To be noted: in vivo. The class given is ADME, organism-based.
Another series concerns the target Cytochrome P450 2C9 (Homo sapiens, UniProt P11712). Description: Inhibition of CYP2C9 (unknown origin) using tolbutamide as substrate.
The target of series [10] is T4, Adenosine receptor A3 (Mus musculus) (UniProt Q61618).
T4 sequence (whole entry): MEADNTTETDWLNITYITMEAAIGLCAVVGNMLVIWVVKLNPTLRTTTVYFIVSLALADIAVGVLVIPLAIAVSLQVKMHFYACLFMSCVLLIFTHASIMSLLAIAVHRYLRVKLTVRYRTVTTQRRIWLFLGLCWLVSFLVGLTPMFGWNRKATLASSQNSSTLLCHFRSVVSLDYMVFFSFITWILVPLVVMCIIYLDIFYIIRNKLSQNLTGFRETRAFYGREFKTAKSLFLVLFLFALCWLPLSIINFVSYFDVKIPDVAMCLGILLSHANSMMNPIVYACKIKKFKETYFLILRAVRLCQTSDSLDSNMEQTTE
Description: Partial agonist activity at recombinant mouse A3AR expressed in HEK293 cell membranes assessed as stimulation of [35S]GTPgammaS binding measured after 2 hrs in presence of A2BAR blocker PSB-603 by liquid scintillation counting analysis relative to adenosine-5'-Nethyluronamide. Format: functional. Background: GTPγS resists hydrolysis and so accumulates on activated G proteins.

Series [11] can be described thus: Half life in Wistar rat at 3 mg/kg, po. The class given is ADME, organism-based. The conditions noted are these: in vivo.
Series [12] addresses T5, Adenosine receptor A3 (Homo sapiens) (UniProt P0DMS8).
T5 sequence (whole entry): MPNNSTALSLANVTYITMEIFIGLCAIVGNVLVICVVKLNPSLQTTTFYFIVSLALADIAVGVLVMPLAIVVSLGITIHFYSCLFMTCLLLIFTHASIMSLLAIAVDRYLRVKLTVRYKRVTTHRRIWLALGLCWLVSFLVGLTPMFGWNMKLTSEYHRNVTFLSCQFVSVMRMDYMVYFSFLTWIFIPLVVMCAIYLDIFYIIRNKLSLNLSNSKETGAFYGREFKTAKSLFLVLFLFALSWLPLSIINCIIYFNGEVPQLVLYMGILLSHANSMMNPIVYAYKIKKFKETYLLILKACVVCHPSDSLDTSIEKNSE
Description: Partial agonist activity at recombinant human A3AR expressed in HEK293 cells assessed as inhibition of forskolin-stimulated cAMP accumulation at 10 uM measured after 30 mins in presence of A2BAR blocker PSB-603 by Glo-sensor assay relative to Cl-IB-MECA. The class given is functional, cell-based. (Changes in cAMP serve as a functional read-out for many G protein-coupled receptors.)

Series [13] in a line: in vivo. The conditions noted are these: Wistar, rat, po, 10 mg/kg.
The target of a further series is Cytochrome P450 3A4 (Homo sapiens, UniProt P08684). The series can be described thus: Inhibition of CYP3A4 (unknown origin) using midazolam as substrate.
Chain of Cytochrome P450 3A4 (P08684 whole entry): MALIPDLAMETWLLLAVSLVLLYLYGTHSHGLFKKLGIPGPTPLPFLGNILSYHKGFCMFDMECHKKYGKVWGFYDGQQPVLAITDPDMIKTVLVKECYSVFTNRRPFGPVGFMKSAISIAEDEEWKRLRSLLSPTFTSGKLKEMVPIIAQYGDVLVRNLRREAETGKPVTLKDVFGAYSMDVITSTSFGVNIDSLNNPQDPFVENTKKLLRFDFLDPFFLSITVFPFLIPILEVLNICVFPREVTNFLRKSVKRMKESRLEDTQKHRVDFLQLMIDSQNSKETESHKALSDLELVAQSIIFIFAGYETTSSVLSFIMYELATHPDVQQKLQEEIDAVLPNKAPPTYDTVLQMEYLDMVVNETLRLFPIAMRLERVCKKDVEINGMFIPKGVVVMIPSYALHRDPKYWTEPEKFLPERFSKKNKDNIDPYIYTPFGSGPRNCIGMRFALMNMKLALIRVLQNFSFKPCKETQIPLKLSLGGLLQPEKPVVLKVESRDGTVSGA
Series [14] concerns the target T5, Adenosine receptor A3 (Homo sapiens). The series can be described thus: Partial agonist activity at recombinant human A3AR expressed in HEK293 cells assessed as inhibition of forskolin-stimulated cAMP accumulation by measuring residual cAMP level measured after 30 mins in presence of A2BAR blocker PSB-603 by Glo-sensor assay relative to control. The class given is functional, cell-based.

Chain of Cytochrome P450 2C19 (P33261 whole entry): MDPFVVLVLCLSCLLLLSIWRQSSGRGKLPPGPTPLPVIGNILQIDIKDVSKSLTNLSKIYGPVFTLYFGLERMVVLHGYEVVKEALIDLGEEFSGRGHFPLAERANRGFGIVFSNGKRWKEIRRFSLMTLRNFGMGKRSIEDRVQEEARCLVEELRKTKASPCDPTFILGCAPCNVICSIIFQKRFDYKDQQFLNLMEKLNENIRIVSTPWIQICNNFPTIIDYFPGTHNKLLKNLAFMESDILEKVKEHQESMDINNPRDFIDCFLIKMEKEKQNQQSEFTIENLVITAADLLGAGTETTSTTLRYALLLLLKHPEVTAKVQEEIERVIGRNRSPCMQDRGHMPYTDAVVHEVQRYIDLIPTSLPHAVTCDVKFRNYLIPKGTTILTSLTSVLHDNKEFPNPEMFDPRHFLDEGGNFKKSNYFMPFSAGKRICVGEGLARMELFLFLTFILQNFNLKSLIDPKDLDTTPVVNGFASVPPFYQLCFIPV
Chain of Translocator protein (P30536 whole entry): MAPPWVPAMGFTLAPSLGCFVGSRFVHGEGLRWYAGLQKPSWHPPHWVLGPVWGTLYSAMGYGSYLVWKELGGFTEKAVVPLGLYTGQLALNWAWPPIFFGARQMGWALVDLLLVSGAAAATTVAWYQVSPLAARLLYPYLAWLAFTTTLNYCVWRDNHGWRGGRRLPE
Chain of Cytochrome P450 2C9 (P11712 whole entry): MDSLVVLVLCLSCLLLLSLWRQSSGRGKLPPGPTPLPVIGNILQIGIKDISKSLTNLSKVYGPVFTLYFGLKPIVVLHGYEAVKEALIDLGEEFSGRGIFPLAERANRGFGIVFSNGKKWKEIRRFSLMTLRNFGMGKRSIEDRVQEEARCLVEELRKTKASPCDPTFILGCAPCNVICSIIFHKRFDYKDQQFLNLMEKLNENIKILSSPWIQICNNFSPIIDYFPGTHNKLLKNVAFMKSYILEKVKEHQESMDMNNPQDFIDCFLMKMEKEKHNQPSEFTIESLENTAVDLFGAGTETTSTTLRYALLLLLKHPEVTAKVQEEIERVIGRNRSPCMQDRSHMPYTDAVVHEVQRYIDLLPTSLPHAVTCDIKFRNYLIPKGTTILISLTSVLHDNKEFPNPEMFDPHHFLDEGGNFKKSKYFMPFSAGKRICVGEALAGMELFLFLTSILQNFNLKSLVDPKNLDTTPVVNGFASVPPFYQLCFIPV

One may read the bioavailability as dose-corrected exposure relative to a reference, in per cent. Lower therefore signals little systemic uptake. As a reminder, the pKi is the negative decadic logarithm of the Ki, by convention in mol/L. As usually defined, the pIC50 is the negative decadic logarithm of the IC50, by convention in mol/L. As a reminder, the inhibition is the share of the control response that was lost under treatment. What is called half-life is the time in which the quantity being followed falls by half. Read a low half-life as rapid decline. What is called Emax is the maximal effect, on the per cent scale that the assay sets. Take `COc1cc(CCNc2nc(C#Cc3ccccc3)nc3c2ncn3[C@H]2[C@H](O)[C@H](O)[C@@H]3C[C@@H]32)ccc1O`: the result with Mus musculus [1] and in the series with Mus musculus [4] was Active. Besides, the bioavailability stood at 1.5% in the series “in vivo [2]” and 3.5% in “in vivo [13]”. Moreover, the pKi is 6.23 at Adenosine receptor A1, 5.45 in series [3], 5.65 on Translocator protein and 5.70 in series [8]. Further, the pIC50 on Cytochrome P450 1A2 was 5.54; on Cytochrome P450 2D6 it was under 4.52; against Cytochrome P450 2C19, under 4.52; against Cytochrome P450 2C9, 4.84; at Cytochrome P450 3A4 it was 5.65. The inhibition on Adenosine receptor A2a worked out at 39%; in series [6] it was 33%. Moreover, the outcome in the series with Mus musculus [5] was inactive. Also, in the series with Mus musculus [7], the inhibition entry was “inactive”. In addition, the results for the half-life in series [9] and in series [11] were 29.4 min and 27.4 min, respectively. The values for the Emax in series [10], in series [12] and in series [14] were 16%, 31% and 75.5%, respectively.
